Three molecules from ChEMBL document CHEMBL3627612, “Hirsutinolide Series Inhibit Stat3 Activity, Alter GCN1, MAP1B, Hsp105, G6PD, Vimentin, TrxR1, and Importin α-2 Expression, and Induce Antitumor Effects against Human Glioma” (J Med Chem, 2015) can be followed below.

The target of data set [1] is T1, Signal transducer and activator of transcription 3 (Homo sapiens, UniProt P40763). The experiment in a line: Inhibition of orthovandate-induced Stat3 phosphorylation in human U251MG cells at 5 uM for 3 hrs by immunoblot analysis in presence of 10 to 300 uM orthovandate. The format is cell-based. Particulars: U-251. The essentials:
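U251MG cells treated with 5 μM compound for 3 h without or with 10–300 μM Na3VO4. Whole-cell lysates of equal total protein immunoblotted for pStat3 and Stat3. Controls were 0.025% DMSO. Representative of 2–4 determinations.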
On the technique in general: Immunoblotting shows a protein as a band on a membrane.

For data set [2], the target named is T1, Signal transducer and activator of transcription 3. The experiment in a line: Inhibition of Stat3 activity in human U251MG cells assessed as phosphorylated Stat3 level at 5 uM by immunoblot analysis. The following applies: U-251, TDE = time-dependent effect. The format is cell-based.
Data set [3] has the same target. The experiment in a line: Inhibition of Stat3 dimer DNA binding activity in human U251MG cells nuclear extract after 1.5 hrs by EMSA using radiolabeled probe hSIE. Background: Mobility shift assays separate free from complexed probe on a gel.
The target in data set [4] is Signal transducer and activator of transcription 3 (Mus musculus) (UniProt P42227). The experiment in a line: Inhibition of Stat3 dimer DNA binding activity in mouse NIH3T3/vSrc nuclear extract at 5 uM preincubated for 30 mins followed by addition of radiolabeled probe hSIE for 30 mins by EMSA.
A short description of data set [5]: Antiproliferative activity against human SF295 cells for 72 hrs by cyquant assay. The format is functional, cell-based. Particulars: SF-295, 72 h. The essentials: (§1)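 CyQuant proliferation assay after 72 h compound exposure of cultured cells; relative viability normalized to DMSO-treated control; IC50 values derived. Glioma lines grown in RPMI or DMEM with 10% FBS and 1% nonessential amino acids.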

Data set [6] can be described thus: Cytotoxicity against mouse NIH/3T3 cells at 5uM after 72 hrs by cyquant cells. The format is cell-based. The following applies: nih3t3, 72 h. In short, it runs like this:
as §1

Data set [7] has as its target T1, Signal transducer and activator of transcription 3. The experiment in a line: Inhibition of Stat3 activity in human glioma (G22) patient-derived mouse xenograft cells assessed as phosphorylated Stat3 level at 5 uM after 3 hrs by immunoblot analysis. In short, it runs like this:
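Cultured G22 glioma patient-derived mouse xenograft cells (DMEM, 5–10% heat-inactivated FBS) treated with 5 μM compound for 0–24 h. Whole-cell lysates immunoblotted for pStat3, Stat3, GAPDH.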
A general note: Xenograft models place foreign cells or tissue in a host animal.

The subject of data set [8] is NIH3T3. The experiment in a line: Modulation of EGF-induced Stat5 phosphorylation in mouse NIH3T3 cells expressing human EGFR at 5 uM preincubated for 3 hrs followed by stimulation with 1 ug/ml EGF for 12 mins by immunoblot analysis. The format is cell-based. In short, it runs like this: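 Whole-cell lysates of equal total protein from NIH3T3/hEGFR fibroblasts, pretreated with or without 5 μM compound (control 0.025% DMSO) for 3 h, then stimulated with 1 μg/ml EGF for 12 min. SDS-PAGE immunoblotting for pStat1/Stat1 and pStat5/Stat5 with β-actin or GAPDH loading controls. Representative of 2–4 independent determinations.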

Data set [9] addresses Mitogen-activated protein kinase 1 and 3 (ERK2 and ERK1) (Mus musculus) (UniProt P63085+Q63844). The experiment in a line: Modulation of EGF-induced Erk1/2 phosphorylation in mouse NIH3T3 cells expressing human EGFR at 5 uM preincubated for 3 hrs followed by stimulation with 1 ug/ml EGF for 12 mins by immunoblot analysis. The format is cell-based. In short, it runs like this:
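NIH3T3/hEGFR fibroblasts pretreated with or without 5 μM compound for 3 h, then stimulated with 1 μg/ml EGF for 12 min. Whole-cell lysates of equal total protein immunoblotted for phospho and total Stat3, Stat1, Stat5, Erk1/2. Controls were 0.025% DMSO-treated cells. Representative of 2–4 independent determinations.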

In data set [10] the target is Microtubule-associated protein 1B (Homo sapiens) (UniProt P46821). The experiment in a line: Decrease in MAP1B expression in human U251MG cells at 5 uM for 2 hrs by immunoblot analysis. The format is functional, cell-based. Particulars: U-251.
The target of data set [11] is Heat shock protein 105 kDa (Homo sapiens) (UniProt Q92598). The experiment in a line: Decrease in Hsp105 expression in human Glioma (G22) patient derived xenograft cells at 5 uM for 2 hrs by immunoblot analysis. The format is functional. The following applies: Glioma cell.
Data set [12] is described as follows: Decrease in TrxR1 expression in human U251MG cells at 5 uM for 2 hrs by immunoblot analysis. Particulars: U-251. The format is functional, cell-based.
Data set [13] has as its target Stalled ribosome sensor GCN1 (Homo sapiens) (UniProt Q92616). The experiment in a line: Decrease in GCN1 expression in human Glioma (G22) patient derived xenograft cells at 5 uM for 2 hrs by immunoblot analysis. The format is functional. The following applies: Glioma cell.
Data set [14] can be described thus: Decrease in TrxR1 expression in human Glioma (G22) patient derived xenograft cells at 5 uM for 2 hrs by immunoblot analysis. The format is functional. Particulars: Glioma cell.
The nature of data set [15]: Decrease in vimentin expression in human U373MG cells at 5 uM for 2 hrs by immunoblot analysis. Particulars: U-373MG ATCC. The format is functional, cell-based.
Data set [16] has as its system Mus musculus. The experiment in a line: Toxicity in mouse xenografted with U251MG cells assessed as lethargy at 2 mg/kg three times a week for 33 days administered via oral gavage. The format is organism-based, U-251. The following applies: in vivo, 792 h. The essentials:
(§2)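 Four-week-old female athymic nude mice, injected subcutaneously in the left flank with 7.3×10^6 U251MG cells in PBS/matrigel (1:1). Tumors of 170–250 mm^3 formed by day 20, and groups were matched for mean size. Dosing was 2 mg/kg by oral gavage, three times weekly for 33 days, with 1% DMSO vehicle. Animals were monitored daily and weighed every 3 days.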

The test system of data set [17] is U-251. The experiment in a line: Increase in importin subunit alpha2 expression in human U251MG cells at 5 uM for 2 hrs by immunoblot analysis. The format is functional, cell-based.
Data set [18] deals with U-251. The experiment in a line: Increase in importin subunit alpha2 expression in human U251MG cells at 5 uM for 1 hr by mass spectrometry relative to control. The format is functional. The essentials: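 Global proteomic mass spectrometry of lysates from U251MG cells treated 1 h with 5 μM compound; protein levels expressed relative to DMSO-treated cells.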
Data set [19] can be described thus: Decrease in TrxR1 expression in human U373MG cells at 5 uM for 2 hrs by immunoblot analysis. The format is functional, cell-based. The following applies: U-373MG ATCC.
Data set [20] in a line: Decrease in G6PD expression in human U251MG cells at 5 uM for 2 hrs by immunoblot analysis. The format is functional, cell-based. Particulars: U-251.
Data set [21] deals with Microtubule-associated protein 1B (Homo sapiens) (UniProt P46821). The experiment in a line: Decrease in MAP1B expression in human U251MG cells at 5 uM for 1 hr by mass spectrometry relative to control. The format is functional, cell-based. The following applies: U-251. In short, it runs like this:
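U251MG cells treated 1 h with 5 μM compound; whole-cell lysates analyzed by global proteomics mass spectrometry; protein levels expressed relative to DMSO-treated cells.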

A short description of data set [22]: Decrease in G6PD expression in human U373MG cells at 5 uM for 2 hrs by immunoblot analysis. The following applies: U-373MG ATCC. The format is functional, cell-based.
For data set [23], the target named is Microtubule-associated protein 1B (Homo sapiens) (UniProt P46821). The experiment in a line: Decrease in MAP1B expression in human U373MG cells at 5 uM for 2 hrs by immunoblot analysis. Particulars: U-373MG ATCC. The format is functional, cell-based.
Data set [24] has as its system U-251. The experiment in a line: Antimitotic activity in human U251MG cells assessed as defect in sister chromatid segragation at 8 uM after 15 hrs confocal microscopic analysis. The format is functional, cell-based. The essentials:
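U251MG on coverslips synchronized by double thymidine block (2 mM), released 9 h, treated 15 h (8 μM; paclitaxel 100 nM). Fixed 4% paraformaldehyde, digitonin-permeabilized, BSA-blocked, stained for β-tubulin and MAP1B with DAPI counterstain; chromatid structure and segregation scored by confocal microscopy.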

Data set [25] addresses Heat shock protein 105 kDa (Homo sapiens) (UniProt Q92598). The experiment in a line: Decrease in Hsp105 expression in human U373MG cells at 5 uM for 2 hrs by immunoblot analysis. The format is functional, cell-based. The following applies: U-373MG ATCC.
The target is the same in data set [26]. The experiment in a line: Decrease in Hsp105 expression in human U251MG cells at 5 uM for 2 hrs by immunoblot analysis. The format is functional, cell-based. The following applies: U-251.
The test system of data set [27] is Mus musculus. The experiment in a line: Toxicity in mouse xenografted with U251MG cells assessed as loss of appetite at 2 mg/kg three times a week for 33 days administered via oral gavage. The format is organism-based, U-251. The following applies: in vivo, 792 h. In short, it runs like this:
as §2

Each structure is given as a SMILES string. Active and inactive are the calls of the source. No cut-off for these calls is given here.

Sequence of Mitogen-activated protein kinase 1 and 3 (ERK2 and ERK1) (Mus musculus) (P63085 whole entry, looked up): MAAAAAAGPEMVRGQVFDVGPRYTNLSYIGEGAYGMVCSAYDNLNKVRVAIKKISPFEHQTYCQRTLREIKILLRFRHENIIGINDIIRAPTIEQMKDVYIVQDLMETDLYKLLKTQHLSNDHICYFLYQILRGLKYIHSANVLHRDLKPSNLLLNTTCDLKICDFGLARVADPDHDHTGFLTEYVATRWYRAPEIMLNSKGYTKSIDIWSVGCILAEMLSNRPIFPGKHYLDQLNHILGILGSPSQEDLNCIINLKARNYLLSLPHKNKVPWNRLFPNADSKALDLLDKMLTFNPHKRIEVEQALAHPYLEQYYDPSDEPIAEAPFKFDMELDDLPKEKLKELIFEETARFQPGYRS
Sequence of Mitogen-activated protein kinase 1 and 3 (ERK2 and ERK1) (Mus musculus) (Q63844 whole entry, looked up): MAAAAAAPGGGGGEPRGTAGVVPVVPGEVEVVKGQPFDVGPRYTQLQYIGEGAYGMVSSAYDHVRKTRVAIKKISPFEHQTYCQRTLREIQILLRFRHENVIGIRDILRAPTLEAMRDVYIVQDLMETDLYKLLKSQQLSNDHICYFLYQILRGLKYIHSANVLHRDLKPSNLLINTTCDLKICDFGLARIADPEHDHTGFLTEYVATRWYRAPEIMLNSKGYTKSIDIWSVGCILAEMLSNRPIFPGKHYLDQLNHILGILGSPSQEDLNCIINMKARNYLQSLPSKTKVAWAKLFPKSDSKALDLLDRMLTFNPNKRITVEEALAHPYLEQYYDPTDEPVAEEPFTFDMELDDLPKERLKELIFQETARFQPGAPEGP
T1 sequence (P40763 whole entry): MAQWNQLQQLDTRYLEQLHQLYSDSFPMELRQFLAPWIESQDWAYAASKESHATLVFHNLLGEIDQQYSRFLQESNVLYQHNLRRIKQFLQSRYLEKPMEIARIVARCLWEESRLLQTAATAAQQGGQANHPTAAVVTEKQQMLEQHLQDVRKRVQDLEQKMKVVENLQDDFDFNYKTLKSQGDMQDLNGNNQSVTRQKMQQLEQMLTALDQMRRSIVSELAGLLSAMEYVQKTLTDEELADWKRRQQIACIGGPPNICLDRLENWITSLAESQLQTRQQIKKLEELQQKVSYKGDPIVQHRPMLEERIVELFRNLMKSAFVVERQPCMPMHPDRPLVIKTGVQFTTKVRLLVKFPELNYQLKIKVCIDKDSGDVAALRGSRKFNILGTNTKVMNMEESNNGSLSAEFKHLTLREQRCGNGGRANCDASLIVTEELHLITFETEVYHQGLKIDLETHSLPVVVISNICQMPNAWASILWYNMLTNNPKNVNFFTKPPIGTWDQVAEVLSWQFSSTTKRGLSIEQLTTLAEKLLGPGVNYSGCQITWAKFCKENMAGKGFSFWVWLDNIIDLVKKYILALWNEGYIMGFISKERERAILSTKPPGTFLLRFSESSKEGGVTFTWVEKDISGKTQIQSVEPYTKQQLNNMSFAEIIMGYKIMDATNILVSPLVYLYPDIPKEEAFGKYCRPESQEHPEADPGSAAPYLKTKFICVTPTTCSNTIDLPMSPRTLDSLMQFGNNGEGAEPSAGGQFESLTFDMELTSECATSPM
Sequence of Microtubule-associated protein 1B (Homo sapiens) (P46821 2-2206 limits assumed): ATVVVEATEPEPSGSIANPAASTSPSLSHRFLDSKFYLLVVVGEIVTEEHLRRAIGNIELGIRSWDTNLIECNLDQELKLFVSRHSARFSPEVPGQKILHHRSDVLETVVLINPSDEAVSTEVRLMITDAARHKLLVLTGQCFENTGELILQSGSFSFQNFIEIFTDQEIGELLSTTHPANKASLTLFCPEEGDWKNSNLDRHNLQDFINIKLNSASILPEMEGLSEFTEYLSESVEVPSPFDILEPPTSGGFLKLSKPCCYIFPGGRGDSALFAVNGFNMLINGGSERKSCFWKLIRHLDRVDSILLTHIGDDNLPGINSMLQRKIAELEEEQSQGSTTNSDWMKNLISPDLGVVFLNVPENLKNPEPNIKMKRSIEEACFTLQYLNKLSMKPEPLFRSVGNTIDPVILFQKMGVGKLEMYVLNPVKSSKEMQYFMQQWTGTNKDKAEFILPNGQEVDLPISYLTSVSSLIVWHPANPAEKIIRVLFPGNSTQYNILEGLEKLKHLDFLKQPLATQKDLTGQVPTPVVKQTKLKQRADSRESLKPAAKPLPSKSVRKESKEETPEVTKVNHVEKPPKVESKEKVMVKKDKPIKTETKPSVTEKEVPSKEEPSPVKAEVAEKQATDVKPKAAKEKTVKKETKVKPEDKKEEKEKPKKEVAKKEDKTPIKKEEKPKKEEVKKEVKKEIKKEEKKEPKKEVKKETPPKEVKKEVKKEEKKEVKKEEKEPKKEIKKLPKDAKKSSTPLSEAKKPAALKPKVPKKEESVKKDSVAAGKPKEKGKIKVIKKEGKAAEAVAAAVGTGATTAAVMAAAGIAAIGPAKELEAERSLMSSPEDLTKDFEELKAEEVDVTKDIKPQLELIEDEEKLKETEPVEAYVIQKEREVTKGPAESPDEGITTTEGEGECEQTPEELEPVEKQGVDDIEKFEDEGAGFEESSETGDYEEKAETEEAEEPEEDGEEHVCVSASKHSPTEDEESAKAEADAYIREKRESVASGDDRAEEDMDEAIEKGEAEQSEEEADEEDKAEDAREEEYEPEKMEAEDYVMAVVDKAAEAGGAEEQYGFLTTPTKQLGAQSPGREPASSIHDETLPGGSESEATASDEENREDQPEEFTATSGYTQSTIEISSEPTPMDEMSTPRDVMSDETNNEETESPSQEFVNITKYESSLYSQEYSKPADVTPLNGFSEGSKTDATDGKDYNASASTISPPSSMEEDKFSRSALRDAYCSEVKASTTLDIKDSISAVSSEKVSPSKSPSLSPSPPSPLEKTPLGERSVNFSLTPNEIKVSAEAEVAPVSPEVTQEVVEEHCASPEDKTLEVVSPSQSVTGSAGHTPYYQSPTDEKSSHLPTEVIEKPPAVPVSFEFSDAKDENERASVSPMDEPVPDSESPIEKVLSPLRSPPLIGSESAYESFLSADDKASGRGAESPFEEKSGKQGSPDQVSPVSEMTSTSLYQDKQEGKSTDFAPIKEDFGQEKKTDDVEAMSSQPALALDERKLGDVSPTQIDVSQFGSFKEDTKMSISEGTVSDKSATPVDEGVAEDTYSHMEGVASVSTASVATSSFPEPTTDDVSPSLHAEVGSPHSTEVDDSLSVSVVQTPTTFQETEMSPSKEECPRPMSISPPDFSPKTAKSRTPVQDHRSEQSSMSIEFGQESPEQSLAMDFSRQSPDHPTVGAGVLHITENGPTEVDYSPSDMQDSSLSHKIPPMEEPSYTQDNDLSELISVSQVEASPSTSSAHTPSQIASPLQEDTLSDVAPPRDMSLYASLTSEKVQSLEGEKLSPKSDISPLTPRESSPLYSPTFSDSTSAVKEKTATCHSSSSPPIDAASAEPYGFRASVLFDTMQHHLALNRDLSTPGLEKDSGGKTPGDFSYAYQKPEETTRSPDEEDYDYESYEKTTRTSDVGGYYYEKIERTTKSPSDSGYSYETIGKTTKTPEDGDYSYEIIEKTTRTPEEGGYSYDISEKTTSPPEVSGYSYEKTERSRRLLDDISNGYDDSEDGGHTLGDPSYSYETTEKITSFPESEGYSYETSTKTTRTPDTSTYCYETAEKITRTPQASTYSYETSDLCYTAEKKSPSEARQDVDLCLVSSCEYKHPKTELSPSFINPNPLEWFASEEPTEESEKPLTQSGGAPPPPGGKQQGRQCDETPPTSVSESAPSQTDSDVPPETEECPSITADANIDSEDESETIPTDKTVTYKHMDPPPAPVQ
Sequence of Microtubule-associated protein 1B (Homo sapiens) (P46821 2207-2468 limits assumed): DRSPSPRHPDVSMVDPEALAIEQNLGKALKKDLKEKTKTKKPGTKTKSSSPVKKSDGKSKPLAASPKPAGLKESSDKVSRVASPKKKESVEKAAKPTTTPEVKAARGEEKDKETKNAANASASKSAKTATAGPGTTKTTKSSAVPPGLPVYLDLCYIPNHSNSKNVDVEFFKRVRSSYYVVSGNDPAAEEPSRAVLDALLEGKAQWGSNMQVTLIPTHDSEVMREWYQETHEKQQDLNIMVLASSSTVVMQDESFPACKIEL
Sequence of Heat shock protein 105 kDa (Homo sapiens) (Q92598 whole entry): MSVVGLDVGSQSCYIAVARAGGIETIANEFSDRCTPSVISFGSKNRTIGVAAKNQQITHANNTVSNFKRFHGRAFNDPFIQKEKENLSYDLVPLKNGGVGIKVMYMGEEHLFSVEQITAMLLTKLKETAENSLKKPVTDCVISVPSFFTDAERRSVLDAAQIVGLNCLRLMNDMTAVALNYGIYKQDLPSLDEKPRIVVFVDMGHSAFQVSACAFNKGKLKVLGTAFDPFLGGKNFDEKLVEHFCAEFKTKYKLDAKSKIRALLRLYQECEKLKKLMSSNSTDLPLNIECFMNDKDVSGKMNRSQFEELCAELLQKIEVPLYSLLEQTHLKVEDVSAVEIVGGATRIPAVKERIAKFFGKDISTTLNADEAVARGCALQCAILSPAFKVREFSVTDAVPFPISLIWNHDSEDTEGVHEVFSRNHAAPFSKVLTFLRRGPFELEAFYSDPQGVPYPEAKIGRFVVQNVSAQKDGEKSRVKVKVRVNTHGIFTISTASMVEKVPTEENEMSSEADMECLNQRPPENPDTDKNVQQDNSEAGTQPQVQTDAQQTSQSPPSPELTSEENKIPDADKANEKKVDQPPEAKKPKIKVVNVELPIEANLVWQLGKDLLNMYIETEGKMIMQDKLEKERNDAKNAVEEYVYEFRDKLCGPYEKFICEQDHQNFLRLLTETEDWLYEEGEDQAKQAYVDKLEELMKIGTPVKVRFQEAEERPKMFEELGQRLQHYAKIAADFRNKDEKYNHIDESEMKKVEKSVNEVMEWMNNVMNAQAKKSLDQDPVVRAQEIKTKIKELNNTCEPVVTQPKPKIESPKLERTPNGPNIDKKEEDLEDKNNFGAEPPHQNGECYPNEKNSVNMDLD
Sequence of Signal transducer and activator of transcription 3 (Mus musculus) (P42227 whole entry): as the sequence (P40763 whole entry) above, with E760D counted along it

The term IC50 denotes the concentration that gives 50% inhibition. Read a low IC50 as greater potency. As to `C/C=C(\C)C(=O)O[C@H]1C[C@@H](C)[C@]2(OC)CC[C@](C)(/C=C3/OC(=O)C(COC(C)=O)=C31)O2`, the inhibition result in data set [1], in data set [4] and in data set [7] was “Active” in each case. The inhibition result in data set [2] is “tde”. The half-maximal inhibitory concentration (IC50) turned out to be 3.2 µM in data set [3] and 8.2 µM in data set [5]. The Activity entry in data set [6] was “Toxic”. The inhibition entry in [8] and in data set [9] was “inactive” in each case.
For the molecule `C/C=C(\C)C(=O)OCC1=C2/C(=C\[C@@]3(C)CC[C@](O)(O3)[C@H](C)C[C@@H]2O)OC1=O`, the inhibition result in data set [10], in data set [1], in data set [11], in data set [12], in [13] and in data set [4] was “Active” throughout. Besides, the inhibition result in data set [14], in data set [15], in [19], in data set [20], in [22] and in data set [23] was “Active” throughout. The inhibition entry in data set [7], in data set [25] and in data set [26] was “Active” in each case. Moreover, in [2], the inhibition result is “tde”. The figures for the 50% inhibitory concentration (IC50) in data set [3] and in [5] were 2.6 µM and 9.6 µM, respectively. In addition, the Activity entry in data set [16], in data set [6] and in data set [27] was “Non-toxic” in each case. For the same molecule, the outcome in [17] and in [24] was Active. Further, the “fold change (FC)” value was determined as 2.421 in data set [18] and 0.413 in [21]. Besides, the inhibition result in data set [8] and in [9] was “inactive” each time.
For `C/C=C(\C)C(=O)O[C@H]1C[C@@H](C)[C@]2(O)CC[C@](C)(/C=C3/OC(=O)C(COC(C)=O)=C31)O2`, the inhibition result in data set [10], in data set [1], in [11], in [12], in data set [13] and in [4] was “Active” each time. Besides, the inhibition result in data set [14], in [15], in [19], in data set [20], in data set [22] and in data set [23] was “Active” each time. For the same molecule, the inhibition result in data set [7], in [25] and in data set [26] was “Active” in each case. In [2], the inhibition result is “tde”. Further, the IC50 in data set [3] came out at 2.2 µM; in data set [5], 7.5 µM. Also, the Activity result is “Non-toxic” in [16], “Toxic” in [6] and “Non-toxic” in data set [27]. In addition, the outcome in data set [17] and in data set [24] was Active. Also, the “fold change (FC)” value in data set [18] is 2.0137; in [21] it was 0.649. Also, the inhibition result in data set [8] and in data set [9] was “inactive” each time.
